From ChEMBL document CHEMBL1124534, “Synthesis, mechanism of action, and biological evaluation of mitosenes” (1989)
In brackets after ≈: the same amount, converted by molar mass.

Columns and labels:
[1] = test system: Mus musculus; assay: Percent inhibition of compound (10 mg/Kg) was evaluated in vivo for antitumor activity against MAC 13 in female NMRI mice on day 2; format: functional
Method in brief: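 MAC 13 in female NMRI mice. Drugs were given in arachis oil BP by ip route on day 2 or day 29. % inhibition was derived from treated/untreated control tumor weight (volume); a negative value indicates stimulation.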

[2] = test system: L1210; assay: In vitro antitumor activity against L1210 lymphocytic leukemia tumor cell line was determined; format: functional; details: Mus musculus, read-out: ID50 (the source's name)
Method in brief: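 Inhibition of L1210 leukemia colony formation in vitro, with mitomycin C as positive reference.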

[3] = test system: Mus musculus; assay: Percent T/C ([…]) for antitumor activity against P388 Leukemia in CD2 mice at fractioned dose treatment of 8 mg/Kg; format: functional; details: in the assay text read “single dose” for “fractioned dose”
Method in brief: (§1)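 Mouse P388 leukemia model. Drugs were given intraperitoneally, either as a single injection or once daily for 9 consecutive days (fractioned schedule). Outcomes were median survival time in days, %T/C, and % body weight change.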

[4] = test system: Mus musculus; assay: Mean relative body weight change of treated / mean relative body weight change of control when compound (3 mg/kg/day) administered to inhibit growth of human tumor xenograft GXF 97 was reported at day 21 in nude mice; format: functional
Method in brief: (§2)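 GXF 97 xenograft grown subcutaneously in nude mice for 24 days, then randomized; ip dosing began 1 day later, given on days 1-4, with 4-5 mice per group. Read-out is mean relative body weight change of treated divided by mean relative body weight change of controls, in %.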

[5] = test system: Mus musculus; assay: Mean relative body weight change of treated / mean relative body weight change of control when compound (3 mg/kg/day) administered to inhibit growth of human tumor xenograft GXF 97 was reported at day 28 in nude mice; format: functional; method in brief: as §2
[6] = test system: Mus musculus; assay: Median survival time in days for antitumor activity against P388 Leukemia in CD2 mice at single dose treatment of 12 mg/Kg
[7] = test system: Mus musculus; assay: Ability of intraperitoneally administered compound (3 mg/kg/day) to inhibit growth of human tumor xenograft GXF 97 was assessed on day 28 in nude mice; format: functional
Method in brief: (§3)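 GXF 97 human gastric xenograft grown subcutaneously in nude mice for 24 days, then randomized; dosing began 1 day later as ip injections on days 1-4. Groups had 4-5 mice. Tumor length and width were measured. %T/C = median relative tumor size of treated / median relative tumor size of controls.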

[8] = test system: Mus musculus; assay: Compound (10 mg/Kg) was evaluated in vivo for antitumor activity against MAC 16 in female NMRI mice on day 12 and ratio of tumor weight of treated to that of control was determined; format: functional
[9] = test system: Mus musculus; assay: Compound (10 mg/Kg) was evaluated in vivo for antitumor activity against MAC 16 in female NMRI mice on day 4 and ratio of tumor weight of treated to that of control was determined; format: functional
[10] = test system: Mus musculus; assay: Percent T/C ([…]) for antitumor activity against P388 Leukemia in CD2 mice at fractioned dose treatment of 2 mg/kg; format: functional; method in brief: as §1
[11] = test system: Mus musculus; assay: Compound (10 mg/Kg) was evaluated in vivo for antitumor activity against MAC 13 in female NMRI mice on day 2 and ratio of tumor weight of treated to that of control was determined
[12] = test system: Mus musculus; assay: Percentage change in body weight [(day 6 - day 1)/ day 1] for antitumor activity against P388 Leukemia in CD2 mice at fractioned dose treatment of 2 mg/Kg; format: functional; method in brief: as §1
[13] = test system: WiDr; assay: In vitro antitumor activity against WiDr colon carcinoma tumor cell line was determined; format: functional; details: Homo sapiens, read-out: ID50 (the source's name)
Method in brief: (§4)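 Cell growth inhibition in vitro measured by the PIT method, with mitomycin C as positive reference.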

[14] = test system: Mus musculus; assay: Percentage change in body weight [(day 6 - day 1)/ day 1] for antitumor activity against P388 Leukemia in CD2 mice at fractioned dose treatment of 8 mg/Kg; format: functional; details: in the assay text read “single dose treatment” for “fractioned dose treatment”; method in brief: as §1
[15] = test system: Mus musculus; assay: Percent T/C ([…]) for antitumor activity against P388 Leukemia in CD2 mice at fractioned dose treatment of 12 mg/kg; format: functional; details: in the assay text read “single dose” for “fractioned dose”; method in brief: as §1
[16] = test system: Mus musculus; assay: Ability of intraperitoneally administered compound (3 mg/kg/day) to inhibit growth of human tumor xenograft GXF 97 was assessed on day 21 in nude mice; format: functional; method in brief: as §3
[17] = test system: Mus musculus; assay: Median survival time in days for antitumor activity against P388 Leukemia in CD2 mice at single dose treatment of 8 mg/Kg
[18] = test system: Mus musculus; assay: Median survival time in days for antitumor activity against P388 Leukemia in CD2 mice at fractioned dose treatment of 2 mg/kg; format: functional
Method in brief: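 P388 leukemia-bearing mice were dosed intraperitoneally once daily for 9 consecutive days (fractioned schedule). The read-out was median survival time in days, reported alongside %T/C and % body weight change.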

[19] = test system: Mus musculus; assay: Body wieght treated/body weight untreated controls of compound (10 mg/Kg) was evaluated in vivo for antitumor activity against MAC 16 in female NMRI mice on day 12; format: functional
[20] = test system: Mus musculus; assay: Body wieght treated/body weight untreated controls of compound (10 mg/Kg) was evaluated in vivo for antitumor activity against MAC 16 in female NMRI mice on day 4; format: functional
[21] = test system: Mus musculus; assay: Ability of intraperitoneally administered compound (3 mg/kg/day) to inhibit growth of human tumor xenograft GXF 97 was assessed on day 14 in nude mice; format: functional; method in brief: as §3
[22] = test system: A204; assay: In vitro antitumor activity against A204 rhabdomyosarcoma tumor cell line was determined; format: functional; details: Homo sapiens, read-out: ID50 (the source's name); method in brief: as §4
[23] = test system: Mus musculus; assay: Mean relative body weight change of treated / mean relative body weight change of control when compound (3 mg/kg/day) administered to inhibit growth of human tumor xenograft GXF 97 was reported at day 14 in nude mice; format: functional; method in brief: as §2
[24] = test system: Mus musculus; assay: Percentage change in body weight [(day 6 - day 1)/ day 1] for antitumor activity against P388 Leukemia in CD2 mice at fractioned dose treatment of 12 mg/kg; format: functional; details: in the assay text read “single dose treatment” for “fractioned dose treatment”; method in brief: as §1
[25] = test system: Mus musculus; assay: Relative tumor size on day 28 was reported when compound (3 mg/kg/day) administered to inhibit growth of human tumor xenograft GXF 97 in nude mice; format: functional
Method in brief: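 GXF 97 human gastric xenograft grown subcutaneously in nude mice for 24 days, then mice randomized; treatment began 1 day later. Fractioned ip injections on days 1-4, or single iv injection on day 1; 4-5 mice per group. Tumor size from length and width; relative tumor size (% of controls) read at day 28.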

COC1=CC(=O)c2c(c(COC(C)=O)c3n2CCC3OC(C)=O)C1=O (stereo not given)
I [1]: -52% | IC50 [2]: 0.495 µg/mL (≈ 1.43 µM) | T/C [3]: 100% | BWC [4]: 86.5% | BWC [5]: 87.1% | MST [6]: 10 days | T/C [7]: 31.7% | T/C [8]: 104% | T/C [9]: 99% | T/C [10]: 109% | T/C [11]: 152% | BWC [12]: -20.9% | IC50 [13]: 0.037 µg/mL (≈ 0.107 µM) | BWC [14]: -2% | T/C [15]: 91% | T/C [16]: 31.7% | MST [17]: 11 days | MST [18]: 12 days | BW [19]: 81% | BW [20]: 105% | T/C [21]: 39.3% | IC50 [22]: 0.008 µg/mL (≈ 0.023 µM) | BWC [23]: 89.6% | BWC [24]: -1.8% | Relative TS [25]: 210.1%
